Experiments:
[1] = substrate: CC(C)CCCC(C)CCCC(C)CCCC(C)CC(O)C12OC1(C)C(=O)c1ccccc1C2=O; assay: (§1) Vmax value at Vitamin K epoxide reductase
In short: (§2)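 Analogues served as alternative substrates in place of vitamin K1 epoxide for beef liver microsomal reductase (0.02% Emulgen 911, DTT), at 10–100 μM (12 levels). Km and Vmax came from rates of quinone product formation, not from substrate consumption. They were reported only where the quinone product was stable to DTT.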

[2] = substrate: C/C(=C\C(O)C12OC1(C)C(=O)c1ccccc1C2=O)CCCC(C)CCCC(C)CCCC(C)C; assay: as §1; in short: as §2
[3] = substrate: C/C(=C\CC12OC1(CO)C(=O)c1ccccc1C2=O)CCCC(C)CCCC(C)CCCC(C)C; assay: as §1; in short: as §2
[4] = substrate: C/C(=C\CC12OC1(C)C(=O)c1ccccc1C2=O)CCCC(C)CCCC(C)CCCC(C)C; assay: as §1; in short: as §2
[5] = substrate: C/C(=C\CC12OC1(CF)C(=O)c1ccccc1C2=O)CCCC(C)CCCC(C)CCCC(C)C; assay: as §1; in short: as §2
[6] = substrate: CC(C)CCCC(C)CCCC(C)CCCC(C)/C=C/C12OC1(C)C(=O)c1ccccc1C2=O; assay: as §1; in short: as §2
[7] = substrate: CC(C)CCCC(C)CCCC(C)CCCC(C)CCC12OC1(C)C(=O)c1ccccc1C2=O; assay: as §1; in short: as §2
[8] = substrate: CC(C)CCCC(C)CCCC(C)CCCC(C)CC(O)C12OC1(C)C(=O)c1ccccc1C2=O; assay: (§3) Km value at Vitamin K epoxide reductase; in short: as §2
[9] = substrate: C/C(=C\C(O)C12OC1(C)C(=O)c1ccccc1C2=O)CCCC(C)CCCC(C)CCCC(C)C; assay: as §3; in short: as §2
[10] = substrate: C/C(=C\CC12OC1(CO)C(=O)c1ccccc1C2=O)CCCC(C)CCCC(C)CCCC(C)C; assay: as §3; in short: as §2
[11] = substrate: C/C(=C\CC12OC1(C)C(=O)c1ccccc1C2=O)CCCC(C)CCCC(C)CCCC(C)C; assay: as §3; in short: as §2
[12] = substrate: C/C(=C\CC12OC1(CF)C(=O)c1ccccc1C2=O)CCCC(C)CCCC(C)CCCC(C)C; assay: as §3; in short: as §2
[13] = substrate: CC(C)CCCC(C)CCCC(C)CCCC(C)/C=C/C12OC1(C)C(=O)c1ccccc1C2=O; assay: as §3; in short: as §2
[14] = substrate: CC(C)CCCC(C)CCCC(C)CCCC(C)CCC12OC1(C)C(=O)c1ccccc1C2=O; assay: as §3; in short: as §2

B1: Vitamin K epoxide reductase complex subunit 1 (Bos taurus), Q6B4J2 (protein)
chain: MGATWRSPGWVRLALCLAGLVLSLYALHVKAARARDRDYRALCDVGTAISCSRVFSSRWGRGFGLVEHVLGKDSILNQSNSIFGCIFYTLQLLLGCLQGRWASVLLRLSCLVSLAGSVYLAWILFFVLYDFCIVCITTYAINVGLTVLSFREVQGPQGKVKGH
Work on B1 yielded a Vmax [1] of 1.6 pmol/s/mg, a Vmax [2] of 2.4 pmol/s/mg and a Vmax [3] of 3.4 pmol/s/mg. It also gave a Vmax [4] of 2.9 pmol/s/mg, a Vmax [5] of 4 pmol/s/mg and a Vmax [6] of 2 pmol/s/mg. The Vmax [7] was 2.1 pmol/s/mg, the Km [8] was 34 µM and the Km [9] was 25 µM. It also gave a Km [10] of 10 µM, a Km [11] of 18 µM and a Km [12] of 20 µM. The Km [13] was 68 µM and the Km [14] was 30 µM.
